Experimental data from ChEMBL document CHEMBL4229537, “Synthesis and bioactivities evaluation of l-pyroglutamic acid analogues from natural product lead” (Bioorg Med Chem, 2018).
pIC50: −log10 of the molar value. Values after ≈ are worked out from the molar mass of the structure shown.

What was measured:
Phytophthora infestans [1] = assay: Antifungal activity against Phytophthora infestans assessed as inhibition of zoospore release at 100 ug/ml after 4 hrs relative to control; type: functional
In short: (§1)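 Zoospore release assay: compounds mixed with zoosporangia, held at 4 °C in darkness for 4 h; screened at 100 µg/mL. Solvent negative, azoxystrobin positive control. Release scored once control release reached 90%. Inhibition (%) = (P0−P1)/P0×100. EC50 determined for compounds exceeding 50% inhibition. Means ± SD of three independent experiments.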

Bacillus thuringiensis = assay: Antibacterial activity against Bacillus thuringiensis at 2 mg/ml after 4 to 10 hrs by filter paper dispersion method; type: functional; settings: read-out: IZ
In short: (§2)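 Filter paper diffusion method. Activated bacteria suspended in sterile water, mixed into beef extract peptone medium, and 3 mL poured per 9 cm dish. 5 µL of 2 mg/mL compound applied to 6 mm paper discs in three parallels. Fosfomycin as positive control, solvent as negative control. Dried discs placed on medium and incubated 4-10 h at 37°C. Inhibition zone size and transparency recorded by crisscross method.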

[2] = tested on: Pectobacterium carotovorum; assay: Antibacterial activity against Erwinia caratovora at 2 mg/ml after 4 to 10 hrs by filter paper dispersion method; type: functional; settings: read-out: IZ; in short: as §2
Phytophthora infestans [3] = assay: Antifungal activity against Phytophthora infestans assessed as inhibition of zoospore release after 4 hrs; type: functional, organism-based; in short: as §1
BV-2 = assay: Antiinflammatory activity in mouse BV2 cells assessed as inhibition of LPS-induced nitric oxide production after 24 hrs by Griess assay; type: functional, cell-based; settings: BV-2, 24 h
In short: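 BV-2 microglia plated at 1 × 10^5 cells/mL and grown 24 h. Cells pretreated with compound, then stimulated with 1 µg/mL LPS for another 24 h. Quercetin as positive control. Supernatant mixed with Griess reagent and absorbance read at 540 nm. IC50 reported as mean ± SD of three independent experiments.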

[4] = Cytotoxicity against LPS-treated mouse BV2 cells assessed as cell viability after 24 hrs by SRB assay relative to control; type: cell-based, BV-2; parameters: concentration or dose not given beside the values; settings: read-out: Activity
In short: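 BV-2 cells pretreated with compound, then exposed to 1 µg/mL LPS for 24 h. Viability measured by SRB assay and expressed as % of control group. Mean ± SD of three independent experiments.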

PC-12 = assay: Neurotogenic activity in NGF-induced rat PC12 cells assessed as neurite bearing cell levels at 20 uM after 48 hrs by inverted microscopic method (reference value: 0.77 +/- 0.13%); type: functional
Staphylococcus aureus = assay: Antibacterial activity against Staphylococcus aureus at 2 mg/ml after 4 to 10 hrs by filter paper dispersion method; type: functional; settings: read-out: IZ; in short: as §2
Bacillus cereus = assay: Antibacterial activity against Bacillus cereus at 2 mg/ml after 4 to 10 hrs by filter paper dispersion method; type: functional; settings: read-out: IZ; in short: as §2
Ralstonia solanacearum = assay: Antibacterial activity against Ralstonia solanacearum at 2 mg/ml after 4 to 10 hrs by filter paper dispersion method; type: functional; settings: read-out: IZ
Phytophthora infestans [5] = assay: Potency index, ratio of azoxystrobin EC50 to test compound EC50 for Phytophthora infestans; type: functional
Phytophthora infestans [6] = assay: Antifungal activity against Phytophthora infestans; type: functional, organism-based; in short: as §1
[7] = tested on: Pseudoperonospora cubensis; assay: Antifungal activity against Pseudoperonospora cubensis; type: functional, organism-based

Structure (SMILES)	inhibition at 100 µg/mL (Phytophthora infestans [1])	zone of inhibition at 2000 µg/mL (Bacillus thuringiensis)	EC50 (Phytophthora infestans [3])	also measured
O=C1CC[C@@H](C(=O)NCCc2c[nH]c3ccccc23)N1	21.5%	12 mm	–	zone of inhibition at 2000 µg/mL [2]: 15 mm
CC(C)COC(=O)[C@@H]1CCC(=O)N1	64.9%	–	–	–
O=C1CC[C@@H](C(=O)Oc2ccccc2Cl)N1	98.4%	–	14.6 µg/mL (≈ 60.8 µM)	–
O=C1CC[C@@H](C(=O)Oc2ccc(O)cc2)N1 [PIDOBENZONE]	–	–	–	pIC50 (BV-2): 5.35; viability at 24 h [4]: 92.6%; Activity (PC-12): 15.443%; zone of inhibition at 2000 µg/mL (Staphylococcus aureus): 6 mm; zone of inhibition at 2000 µg/mL (Bacillus cereus): 12 mm; zone of inhibition at 2000 µg/mL (Ralstonia solanacearum): 7 mm
O=C1CC[C@@H](C(=O)Oc2ccc(Cl)cc2)N1	98.1%	–	1.44 µg/mL (≈ 6.01 µM)	Ratio EC50 (Phytophthora infestans [5]): 7
Nc1ccccc1NC(=O)[C@@H]1CCC(=O)N1	–	11.5 mm	–	zone of inhibition at 2000 µg/mL (Bacillus cereus): 5.5 mm
NC(=O)[C@@H]1CCC(=O)N1	13.6%	8 mm	–	zone of inhibition at 2000 µg/mL (Ralstonia solanacearum): 5.5 mm
CC(C)NC(=O)[C@@H]1CCC(=O)N1	–	10 mm	–	zone of inhibition at 2000 µg/mL (Bacillus cereus): 5.5 mm
CCCCNC(=O)[C@@H]1CCC(=O)N1	17.8%	7.5 mm	–	–
O=C1CC[C@@H](C(=O)Nc2ccc([N+](=O)[O-])cc2)N1	47.5%	–	–	–
O=C1CC[C@@H](C(=O)Oc2ccccc2[N+](=O)[O-])N1	96.3%	–	8.58 µg/mL (≈ 34.3 µM)	–
Cc1ccccc1OC(=O)[C@@H]1CCC(=O)N1	48.6%	–	–	–
CC(C)(C)NC(=O)[C@@H]1CCC(=O)N1	–	–	–	zone of inhibition at 2000 µg/mL (Bacillus cereus): 12 mm
C#CCOC(=O)[C@@H]1CCC(=O)N1	–	–	–	zone of inhibition at 2000 µg/mL (Ralstonia solanacearum): 6 mm
O=c1c(O)c(-c2ccc(O)c(O)c2)oc2cc(O)cc(O)c12 [QUERCETIN]	–	–	–	pIC50 (BV-2): 5.37; viability at 24 h [4]: 99.5%
O=C1CC[C@@H](C(=O)O)N1 [PIDOLIC ACID]	98.8%	17.5 mm	7.85 µg/mL (≈ 60.8 µM)	zone of inhibition at 2000 µg/mL (Ralstonia solanacearum): 7.5 mm; EC50 (Phytophthora infestans [6]): 9.48 µg/mL (≈ 73.4 µM); EC50 [7]: 10.8 µg/mL (≈ 83.8 µM)
CCOC(=O)c1ccccc1OC(=O)[C@@H]1CCC(=O)N1	98.2%	13 mm	16.4 µg/mL (≈ 59.2 µM)	zone of inhibition at 2000 µg/mL (Staphylococcus aureus): 6.5 mm; zone of inhibition at 2000 µg/mL (Ralstonia solanacearum): 5.5 mm; zone of inhibition at 2000 µg/mL [2]: 11 mm
C#CCNC(=O)[C@@H]1CCC(=O)N1	–	9 mm	–	pIC50 (BV-2): 5.22; viability at 24 h [4]: 89.5%; zone of inhibition at 2000 µg/mL (Staphylococcus aureus): 6 mm
CCCCOC(=O)[C@@H]1CCC(=O)N1	99%	–	11.2 µg/mL (≈ 60.5 µM)	–
CCN(CC)C(=O)[C@@H]1CCC(=O)N1	35.8%	–	–	zone of inhibition at 2000 µg/mL (Bacillus cereus): 10 mm; zone of inhibition at 2000 µg/mL [2]: 12 mm

Structure (SMILES)	inhibition at 100 µg/mL (Phytophthora infestans [1])	zone of inhibition at 2000 µg/mL (Bacillus thuringiensis)	EC50 (Phytophthora infestans [3])	also measured
CC(C)OC(=O)[C@@H]1CCC(=O)N1	36.5%	–	–	–
CN1CCN(C(=O)[C@@H]2CCC(=O)N2)CC1	–	–	–	zone of inhibition at 2000 µg/mL (Bacillus cereus): 7 mm
CO/C=C(/C(=O)OC)c1ccccc1Oc1cc(Oc2ccccc2C#N)ncn1 [AZOXYSTROBIN]	99.2%	–	1.98 µg/mL (≈ 4.91 µM)	–
CCOC(=O)[C@@H]1CCC(=O)N1	95.8%	–	15.2 µg/mL (≈ 97 µM)	–
CN(C)C(=O)[C@@H]1CCC(=O)N1	44.3%	–	–	–
C=CCNC(=O)[C@@H]1CCC(=O)N1	49.3%	11.5 mm	–	pIC50 (BV-2): 5.04; viability at 24 h [4]: 95.4%; Activity (PC-12): 14.962%; zone of inhibition at 2000 µg/mL (Bacillus cereus): 15 mm
COC(=O)[C@@H]1CCC(=O)N1	26.1%	–	–	–
CNC(=O)[C@@H]1CCC(=O)N1	1.17%	12 mm	–	–
C=CCOC(=O)[C@@H]1CCC(=O)N1	84.2%	12 mm	–	–
O=C1CC[C@@H](C(=O)Oc2ccccc2)N1	98.3%	–	19.5 µg/mL (≈ 95.1 µM)	–
CCCOC(=O)[C@@H]1CCC(=O)N1	95.1%	–	12.4 µg/mL (≈ 72.6 µM)	–
Cc1ccc(C(C)C)c(OC(=O)[C@@H]2CCC(=O)N2)c1	13.2%	–	–	–
O=C1CC[C@@H](C(=O)Nc2ccc(C(F)(F)F)cc2)N1	–	13 mm	–	zone of inhibition at 2000 µg/mL (Bacillus cereus): 9.5 mm
CC1(C)S[C@@H]2[C@H](NC(=O)Cc3ccccc3)C(=O)N2[C@H]1C(=O)O [PENICILLIN G SODIUM]	–	27 mm	–	zone of inhibition at 2000 µg/mL (Staphylococcus aureus): 28 mm; zone of inhibition at 2000 µg/mL (Bacillus cereus): 25 mm; zone of inhibition at 2000 µg/mL (Ralstonia solanacearum): 24 mm; zone of inhibition at 2000 µg/mL [2]: 28 mm
N#Cc1ccccc1OC(=O)[C@@H]1CCC(=O)N1	98.3%	14 mm	9.62 µg/mL (≈ 41.8 µM)	zone of inhibition at 2000 µg/mL (Ralstonia solanacearum): 7 mm
NNC(=O)[C@@H]1CCC(=O)N1	–	14 mm	–	–
O=C1CC[C@@H](C(=O)Nc2ccccc2O)N1	33.7%	–	–	–
COC(=O)c1ccccc1NC(=O)[C@@H]1CCC(=O)N1	2.37%	–	–	zone of inhibition at 2000 µg/mL (Staphylococcus aureus): 6 mm; zone of inhibition at 2000 µg/mL (Bacillus cereus): 6 mm; zone of inhibition at 2000 µg/mL (Ralstonia solanacearum): 10 mm; zone of inhibition at 2000 µg/mL [2]: 9 mm
Cc1cc(Cl)ccc1OC(=O)[C@@H]1CCC(=O)N1	39.8%	–	–	pIC50 (BV-2): 4.71; viability at 24 h [4]: 91.1%
O=C1CC[C@@H](C(=O)Oc2cccc3ccccc23)N1	98.5%	–	1.21 µg/mL (≈ 4.74 µM)	Ratio EC50 (Phytophthora infestans [5]): 7
